Assay outcomes (PubChem)
PHOSPHO1 inh: PubChem AID 1565; Phosphoethanolamine/phosphocholine phosphatase (Homo sapiens), Q8TCT1; 1.1% of 290,000 active; recombinant PHOSPHO1, absorbance phosphatase assay; inhibition, % at 13.3 µM; in the data active means inhibition above about 60%
HSF1 inh: HSF1 inhibitors in luciferase reporter cells, primary screen, cell-based, NIH3T3, luminescence. activity change, negative = inhibition, % at 7.5 µM (by protocol). NIH3T3-HGL HSE-luciferase, MG132-induced, luminescence 8 h; active compounds read low. AID 2098, 2009. 0.77% of 300,000 active;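 active means more than half of replicate wells show activity change below -50%, luminescence cut by over half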;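 further: luciferase reports HSF-1 transcriptional activity via heat shock element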
CHT allo act: CHT positive allosteric modulators, primary screen, cell-based, membrane potential dye, choline EC20; High affinity choline transporter 1 (Homo sapiens), Q9GZV3; CHT-expressing cells; active compounds read high; LV-AA mutant CHT in HEK293 cells; B-score at 10 µM; 0.49% of 310,000 active;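 active means initial fluorescence not abnormally high and integrated response B-score, plate-corrected, over 3 SD above library mean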
Target sequence (Q9GZV3 whole entry, looked up): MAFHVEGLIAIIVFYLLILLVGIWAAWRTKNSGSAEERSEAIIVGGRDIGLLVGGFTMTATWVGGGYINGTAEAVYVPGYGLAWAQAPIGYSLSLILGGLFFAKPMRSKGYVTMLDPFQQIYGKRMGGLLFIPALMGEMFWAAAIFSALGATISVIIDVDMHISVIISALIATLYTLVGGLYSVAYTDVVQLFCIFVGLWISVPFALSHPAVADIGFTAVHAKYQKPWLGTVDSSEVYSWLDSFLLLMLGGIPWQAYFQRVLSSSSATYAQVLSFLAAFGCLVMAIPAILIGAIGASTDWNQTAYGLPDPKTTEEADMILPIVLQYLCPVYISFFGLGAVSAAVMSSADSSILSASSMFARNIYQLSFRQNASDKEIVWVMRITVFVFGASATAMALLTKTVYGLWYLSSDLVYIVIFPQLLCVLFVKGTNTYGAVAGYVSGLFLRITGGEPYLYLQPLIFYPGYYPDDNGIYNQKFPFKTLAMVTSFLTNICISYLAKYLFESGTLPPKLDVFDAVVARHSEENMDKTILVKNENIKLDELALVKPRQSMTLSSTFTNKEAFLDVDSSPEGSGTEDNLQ
Lipid droplet: inhibitors of hepatocyte lipid droplet formation, primary screen, imaging, high-throughput imaging, BODIPY stain; AML12 mouse hepatocytes, oleate lipid droplets; inhibition, % at 6.5 µM; 0.4% of 240,000 active; AID 1656, 2009;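 active means lipid droplet intensity inhibited by at least 50%, with more than 500 cells counted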
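System: AML12 hepatocytes (mouse). Probe or stimulus: oleic acid at 100 µM to induce lipid droplet formation. Times: overnight treatment with compound plus oleate. Detection: Image-based BODIPY and DAPI two-channel analysis. Evaluation: percent inhibition of filter-corrected integrated lipid droplet intensity per well.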
CHT inh: inhibitors of human choline transporter CHT; High affinity choline transporter 1 (Homo sapiens), Q9GZV3; CHT-expressing cells, membrane potential dye, choline response; active compounds read low; B-score at 10 µM; 0.86% of 310,000 active; AID 488975, 2010;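 active means B-score over 3 SD under the library average, and starting fluorescence ratio not unusually high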;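 further: choline stimulus applied at its EC90 after an EC20 pre-addition; B-score computed on integrated fluorescence ratio after choline addition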
HSF-1 act: HSF-1 activators, primary screen, NIH3T3-HGL cells, MG132 stress, luminescence, single point | NIH3T3-HGL HSF-1 luciferase reporter, 8 h; 100% = twice DMSO control signal | activation, % at 9 µM | 1.7% of 300,000 active | AID 504408, 2011;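 active means mean replicate activation of at least 50% with a set share of replicates each reaching 50%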
CHT block conf: CHT inhibitors, confirmation, cell-based, membrane potential dye, duplicate. 70% of 2,400 active. CHT activity remaining % of control (active compounds read low), % at 10 µM. shares compounds with CHT inh. CHT-expressing cells, choline membrane potential dye; LV-to-AA substituted CHT, HEK293 cells. AID 493221, 2011;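 active means choline transporter activity left, mean of duplicates at 10 µM, below buffer-only control mean minus 3 SD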;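 further: depolarization triggered by choline at its EC90 following an EC20 pre-addition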
HEK293 MPD ctr: membrane potential effects in parental HEK293, counter-screen for CHT inhibitor project, cell-based, membrane potential dye. membrane potential ratio readout (active if shifted either direction beyond buffer ±3SD; no single direction) at 10 µM. AID 493222, 2011. 4% of 2,400 active. choline response; active = decrease or increase beyond buffer ±3SD. shares compounds with CHT inh;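 further: parental cells lack the transporter so any hit is non-specific; ratio is peak minus trough fluorescence over baseline after EC90 choline challenge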
Of the large screens only hits and unclear results are named; the others gave an inactive call (follow-up assays come after a bar, where shown). A selection: hits, their analogues and other compounds. The true share with any hit is near 4.9%.

CCOc1ccc(S(=O)(=O)Nc2cccc(C(=O)NCC(c3ccccc3)N(C)C)c2)cc1 (configuration not stated)	CHT inh -7.6 (no result: PHOSPHO1 inh, Lipid droplet) | CHT block conf 16% | HEK293 MPD ctr inactive
CC(C(=O)NC1CCCCCC1)N(c1ccccc1)S(C)(=O)=O (configuration not stated)	CHT inh -12 | CHT block conf inactive | HEK293 MPD ctr inactive
CN(CC(=O)Nc1ccc(N2CCOCC2)cc1)C(=O)C1CCCC1	CHT inh -8.3 | CHT block conf inactive | HEK293 MPD ctr inactive
CCc1cccc(OCCCN2C(=O)NC(C)(C)C2=O)c1	none
O=C(NCCS(=O)(=O)N1CCN(c2cccc(Cl)c2)CC1)c1ccco1	none (no result: PHOSPHO1 inh, Lipid droplet)
CC(C)c1ccc(CNCc2ccccc2)cc1	CHT inh -5.13 (no result: Lipid droplet) | CHT block conf 41.7% | HEK293 MPD ctr -15.2
COc1ccc(C(=O)NCc2cc(C(C)C)no2)cc1OC1CCN(C(C)C)CC1	none (no result: CHT allo act, CHT inh)
COc1ccc(N(C2=NCCCS2)S(=O)(=O)c2ccc(C(C)(C)C)cc2)cc1	none
COc1ccc(CNS(=O)(=O)c2ccc3c(c2)CC(C)N3C(=O)C2CC2)cc1 (configuration not stated)	CHT inh -5 | CHT block conf inactive | HEK293 MPD ctr inactive
CCCCC(Br)C(=O)Nc1ccc(S(=O)(=O)Nc2cc(C)nc(C)n2)cc1 (configuration not stated)	CHT inh -5.77 | CHT block conf 14.5% | HEK293 MPD ctr inactive
CC(=O)c1cccc(CN2CCC(CO)(CCCc3ccccc3)CC2)c1	none
CCN1CCN(CCNC(=O)c2ccc3nc(-c4cccc(C)c4)c(-c4cccc(C)c4)nc3c2)CC1	CHT inh -8.7 | CHT block conf 36% | HEK293 MPD ctr inactive
CCCCCCCC(=O)Nc1cc(C(=O)NCc2ccc(C)cc2)ccc1N1CCC2(CC1)CC(c1cccc(Br)c1)=NO2	none (no result: PHOSPHO1 inh, Lipid droplet)
CC(=C/c1ccccc1)/C=N/Nc1nc(N2CCCCC2)nc(N2CCCCC2)n1	none
CCCCCC(=O)OCCc1c(C)nc2nc[nH]n2c1=O	none
CCC(=O)Nc1cc2nn(-c3ccc(OC)cc3)nc2cc1C	CHT inh -6.6 (no result: Lipid droplet) | CHT block conf inactive | HEK293 MPD ctr inactive
CCOc1[nH]c(/N=C/c2ccco2)c(C#N)c1C#N	CHT inh -5.1 (no result: HSF1 inh, Lipid droplet, HSF-1 act) | CHT block conf 53.0% | HEK293 MPD ctr inactive
Cc1ccc(CNC(=O)CSc2nccn(-c3ccc(C)c(F)c3)c2=O)cc1	none (no result: PHOSPHO1 inh, Lipid droplet)
CC(=O)c1c(N2CCN(c3cccc(Cl)c3)CC2)nc(=S)n(-c2ccccc2)c1C	none
CN1CCN(NC(=O)c2cc(-c3ccccn3)nc3ccccc23)CC1	none (no result: HSF1 inh, HSF-1 act)
Cc1noc(NC(=O)c2c(-c3c(Cl)cccc3Cl)noc2C)c1[N+](=O)[O-]	CHT inh -6.1 | CHT block conf 48% | HEK293 MPD ctr inactive
Cc1ccc(C(=O)N2CCN(c3ccccc3)CC2)cc1S(=O)(=O)N1CCCC1	CHT inh -9.5 (no result: Lipid droplet) | CHT block conf 55% | HEK293 MPD ctr inactive
Cc1ccc(OCCOC(=O)c2c(-c3ccccc3)noc2C)cc1	CHT inh -5 | CHT block conf inactive | HEK293 MPD ctr inactive
CCCN(CCC)c1ccc(/C=N/NC(=O)CN2CCOCC2)cc1	none
COc1ccc(S(=O)(=O)N(C)CC(=O)NC2CC2)cc1OC	none
CC(CC(=O)Nc1ccc(-c2ccno2)cc1)n1cccn1 (configuration not stated)	none
COc1c(Cl)cc(Cl)cc1C(=O)Nc1ccc(CN2CCCCC2)cc1	none
CCCn1c(=O)c2ccccc2n2c(SCCOc3ccccc3)nnc12	CHT inh -6.2 (no result: Lipid droplet) | CHT block conf inactive | HEK293 MPD ctr inactive
CC(C)c1ccc(NC2CCCN(C(=O)CN3CCOC3=O)C2)cc1 (configuration not stated)	none
COc1cc(C)c(Br)cc1S(=O)(=O)N1CCCC1	CHT inh -5.1 | CHT block conf inactive | HEK293 MPD ctr inactive
CCOc1ncccc1C(=O)Nc1nc(C(C)(C)C)cs1	none
COc1ccccc1OCc1nnc(SCC(=O)N2CCCC2)o1	none
CC(=O)Nc1ccc(N/C=C/C(=O)c2ccccc2)cc1	none
CCC(Oc1ccc(C)cc1)C(=O)Nc1ccc(S(=O)(=O)Nc2nccs2)cc1 (configuration not stated)	CHT inh -6.48 | CHT block conf 40.1% | HEK293 MPD ctr inactive
COc1ccc(NC(=O)CCCNC(=O)c2ccc(Cl)cc2)cc1OC	CHT inh -6.6 | CHT block conf inactive | HEK293 MPD ctr inactive
Fc1ccc(-c2nc3c(-c4ccc(F)cc4)cnn3cc2CCN2CCOCC2)cc1	CHT inh -6.6 | CHT block conf 59% | HEK293 MPD ctr inactive
COc1cc(NC2CCCCC2O)c2nc(-c3ccc(Cl)cc3)ccc2c1 (configuration not stated)	CHT inh -8.4 | CHT block conf 49% | HEK293 MPD ctr inactive
CC(C)OC(=O)CN1CCN(S(=O)(=O)c2cc(Cl)ccc2Cl)CC1	CHT inh -6.4 (no result: HSF1 inh, HSF-1 act) | CHT block conf 66% | HEK293 MPD ctr inactive
C=CCN(CC=C)S(=O)(=O)c1ccc2nc(NC(=O)C(C)C)sc2c1	CHT inh -7.3 (no result: HSF1 inh, HSF-1 act) | CHT block conf 43% | HEK293 MPD ctr inactive
O=C(c1ccccc1Br)N1CCN(c2ccccn2)CC1	none
Fc1ccc(-c2nc3c(-c4ccccc4)cnn3cc2CCN2CCOCC2)cc1	CHT inh -10 | CHT block conf 22% | HEK293 MPD ctr inactive
COc1ccccc1-c1coc2cc(O)cc(O)c2c1=O	CHT inh -5.87 | CHT block conf 65.5% | HEK293 MPD ctr inactive
COc1ccccc1CN1C(=O)[C@@H]2C(CCC(N)=O)NC3(C(=O)Nc4c3ccc(Cl)c4C)[C@@H]2C1=O (some centres not stated)	CHT inh -6.1 (no result: Lipid droplet) | CHT block conf 61% | HEK293 MPD ctr inactive
CCOC(=O)N1CCN(CC(=O)Nc2ccc(F)c(F)c2F)CC1	none
Cc1ccc(NC(=S)NNc2ccc([N+](=O)[O-])cc2S(=O)(=O)Nc2ccccc2C(=O)O)cc1C	CHT inh -7.2 | CHT block conf 50% | HEK293 MPD ctr inactive
Cc1ccccc1Nc1c(-c2ccncc2)nc2ccc(Br)cn12	CHT inh -6.9 | CHT block conf 51% | HEK293 MPD ctr inactive
